Experimental data as given in ChEMBL document CHEMBL5303300, “EUbOPEN Chemogenomics Library - Multiplex” (2023).
Where “and” joins values, the source holds several entries; their conditions need not be identical. Identical values can stand only once.

What was measured:
Type in all cases: toxicity, cell-based
[1] = test system: Fibroblast; experiment: Multiplex assay against human fibroblast; conditions: number of replicates 2
Procedure, shortened: (§1)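 On a CQ1 microscope at 37°C and 5% CO2, live cells were imaged after compound addition. They had been stained at seeding with Hoechst33342, BioTracker Green Microtubule Cytoskeleton Dye, MitoTracker Red and Annexin V Alexa Fluor 680. CellPathfinder machine-learning gating assigned cells to Hoechst high-intensity objects or normal cells, normal cells to healthy, pyknosed or fragmented nuclei, and pyknosed cells to mitotic or apoptotic. Tubulin, mitochondrial-mass and membrane-permeability phenotypes are per cents of healthy-nucleus cells.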

[2] = test system: HEK-293T; experiment: Multiplex assay against HEK293T; conditions: human, number of replicates 2; procedure, shortened: as §1
[3] = test system: U2OS; experiment: Multiplex assay against U2OS; conditions: human, number of replicates 2; procedure, shortened: as §1
[4] = 12 h, 1 µM, compound concentration 1 uM
[5] = 12 h, 10 µM, compound concentration 10 uM
[6] = 24 h, 1 µM, compound concentration 1 uM
[7] = 24 h, 10 µM, compound concentration 10 uM
[8] = 48 h, 1 µM, compound concentration 1 uM
[9] = 48 h, 10 µM, compound concentration 10 uM

## O=C1CCCN1CCNc1nc(Nc2ccc(Cl)c(Cl)c2)ncc1C(F)(F)F
[1]; [4]
  Population Apoptotic (%): 38% and 28%
  Population Fragmented Nuclei (%): 10% and 8%
  Population Healthy Nuclei (%): 76% and 68%
  Population Hoechst High Intensity Objects (%): 0%
  Population Membrane Permeable-Phenotype (%): 2% and 1%
  Population Mitochondria Different-Phenotype (%): 1%
  Population Mitotic Cells (%): 61% and 71%
  Population Normal (%): 100%
  Population Pyknosed Nuclei (%): 13% and 22%
  Population Tubulin-Different-Phenotype (%): 12% and 9%
  Total Cell Count: 233 and 219
[1]; [5]
  Population Apoptotic (%): 52% and 36%
  Population Fragmented Nuclei (%): 6% and 15%
  Population Healthy Nuclei (%): 40% and 52%
  Population Hoechst High Intensity Objects (%): 0%
  Population Membrane Permeable-Phenotype (%): 19% and 26%
  Population Mitochondria Different-Phenotype (%): 1% and 4%
  Population Mitotic Cells (%): 47% and 63%
  Population Normal (%): 100%
  Population Pyknosed Nuclei (%): 52% and 32%
  Population Tubulin-Different-Phenotype (%): 35% and 50%
  Total Cell Count: 138 and 193
[1]; [6]
  Population Apoptotic (%): 54% and 41%
  Population Fragmented Nuclei (%): 8% and 6%
  Population Healthy Nuclei (%): 76% and 70%
  Population Hoechst High Intensity Objects (%): 0%
  Population Membrane Permeable-Phenotype (%): 5%
  Population Mitochondria Different-Phenotype (%): 1% and 0%
  Population Mitotic Cells (%): 45% and 58%
  Population Normal (%): 100%
  Population Pyknosed Nuclei (%): 14% and 22%
  Population Tubulin-Different-Phenotype (%): 14% and 9%
  Total Cell Count: 234 and 227
[1]; [7]
  Population Apoptotic (%): 70% and 60%
  Population Fragmented Nuclei (%): 6% and 15%
  Population Healthy Nuclei (%): 44% and 50%
  Population Hoechst High Intensity Objects (%): 0%
  Population Membrane Permeable-Phenotype (%): 16% and 14%
  Population Mitochondria Different-Phenotype (%): 3% and 5%
  Population Mitotic Cells (%): 29% and 39%
  Population Normal (%): 99% and 100%
  Population Pyknosed Nuclei (%): 48% and 34%
  Population Tubulin-Different-Phenotype (%): 53% and 50%
  Total Cell Count: 135 and 198
[1]; [8]
  Population Apoptotic (%): 82% and 66%
  Population Fragmented Nuclei (%): 13% and 11%
  Population Healthy Nuclei (%): 73% and 72%
  Population Hoechst High Intensity Objects (%): 0%
  Population Membrane Permeable-Phenotype (%): 2% and 1%
  Population Mitochondria Different-Phenotype (%): 0%
  Population Mitotic Cells (%): 17% and 33%
  Population Normal (%): 100% and 99%
  Population Pyknosed Nuclei (%): 12% and 15%
  Population Tubulin-Different-Phenotype (%): 11% and 6%
  Total Cell Count: 230 and 215
[1]; [9]
  Population Apoptotic (%): 89% and 74%
  Population Fragmented Nuclei (%): 9% and 17%
  Population Healthy Nuclei (%): 52% and 53%
  Population Hoechst High Intensity Objects (%): 0%
  Population Membrane Permeable-Phenotype (%): 21% and 12%
  Population Mitochondria Different-Phenotype (%): 0% and 2%
  Population Mitotic Cells (%): 10% and 25%
  Population Normal (%): 99% and 100%
  Population Pyknosed Nuclei (%): 37% and 28%
  Population Tubulin-Different-Phenotype (%): 40% and 31%
  Total Cell Count: 124 and 180
[2]; [4]
  Population Apoptotic (%): 57% and 53%
  Population Fragmented Nuclei (%): 5% and 3%
  Population Healthy Nuclei (%): 80% and 83%
  Population Hoechst High Intensity Objects (%): 9%
  Population Membrane Permeable-Phenotype (%): 3% and 1%
  Population Mitochondria Different-Phenotype (%): 26% and 20%
  Population Mitotic Cells (%): 42% and 46%
  Population Normal (%): 90%
  Population Pyknosed Nuclei (%): 13%
  Population Tubulin-Different-Phenotype (%): 60% and 61%
  Total Cell Count: 624 and 889
[2]; [5]
  Population Apoptotic (%): 57% and 62%
  Population Fragmented Nuclei (%): 3% and 5%
  Population Healthy Nuclei (%): 76%
  Population Hoechst High Intensity Objects (%): 11% and 7%
  Population Membrane Permeable-Phenotype (%): 5% and 4%
  Population Mitochondria Different-Phenotype (%): 30% and 21%
  Population Mitotic Cells (%): 42% and 37%
  Population Normal (%): 88% and 92%
  Population Pyknosed Nuclei (%): 19% and 18%
  Population Tubulin-Different-Phenotype (%): 67% and 66%
  Total Cell Count: 488 and 473
[2]; [6]
  Population Apoptotic (%): 57% and 53%
  Population Fragmented Nuclei (%): 9% and 7%
  Population Healthy Nuclei (%): 80% and 81%
  Population Hoechst High Intensity Objects (%): 8% and 9%
  Population Membrane Permeable-Phenotype (%): 2% and 1%
  Population Mitochondria Different-Phenotype (%): 5% and 4%
  Population Mitotic Cells (%): 42% and 46%
  Population Normal (%): 91% and 90%
  Population Pyknosed Nuclei (%): 10%
  Population Tubulin-Different-Phenotype (%): 32% and 31%
  Total Cell Count: 951 and 1356
[2]; [7]
  Population Apoptotic (%): 56% and 71%
  Population Fragmented Nuclei (%): 7% and 5%
  Population Healthy Nuclei (%): 78% and 79%
  Population Hoechst High Intensity Objects (%): 8% and 7%
  Population Membrane Permeable-Phenotype (%): 5% and 3%
  Population Mitochondria Different-Phenotype (%): 13% and 8%
  Population Mitotic Cells (%): 43% and 28%
  Population Normal (%): 91% and 92%
  Population Pyknosed Nuclei (%): 13% and 15%
  Population Tubulin-Different-Phenotype (%): 39% and 36%
  Total Cell Count: 751 and 650
[2]; [8]
  Population Apoptotic (%): 17% and 24%
  Population Fragmented Nuclei (%): 14% and 12%
  Population Healthy Nuclei (%): 82% and 83%
  Population Hoechst High Intensity Objects (%): 10% and 12%
  Population Membrane Permeable-Phenotype (%): 6% and 2%
  Population Mitochondria Different-Phenotype (%): 0%
  Population Mitotic Cells (%): 82% and 75%
  Population Normal (%): 89% and 87%
  Population Pyknosed Nuclei (%): 3%
  Population Tubulin-Different-Phenotype (%): 14% and 17%
  Total Cell Count: 2336 and 2853
[2]; [9]
  Population Apoptotic (%): 23% and 27%
  Population Fragmented Nuclei (%): 11% and 9%
  Population Healthy Nuclei (%): 83% and 86%
  Population Hoechst High Intensity Objects (%): 8% and 5%
  Population Membrane Permeable-Phenotype (%): 5% and 4%
  Population Mitochondria Different-Phenotype (%): 2% and 3%
  Population Mitotic Cells (%): 76% and 72%
  Population Normal (%): 91% and 94%
  Population Pyknosed Nuclei (%): 5% and 4%
  Population Tubulin-Different-Phenotype (%): 16% and 28%
  Total Cell Count: 1562 and 1106
[3]; [4]
  Population Apoptotic (%): 50% and 68%
  Population Fragmented Nuclei (%): 5% and 3%
  Population Healthy Nuclei (%): 70% and 91%
  Population Hoechst High Intensity Objects (%): 0%
  Population Membrane Permeable-Phenotype (%): 0% and 3%
  Population Mitochondria Different-Phenotype (%): 0% and 1%
  Population Mitotic Cells (%): 50% and 31%
  Population Normal (%): 100%
  Population Tubulin-Different-Phenotype (%): 91% and 81%
[3]; [5]
  Population Apoptotic (%): 100% and 57%
  Population Healthy Nuclei (%): 73% and 80%
  Population Hoechst High Intensity Objects (%): 0%
  Population Membrane Permeable-Phenotype (%): 7% and 5%
  Population Mitochondria Different-Phenotype (%): 7% and 0%
  Population Normal (%): 100% and 99%
  Population Pyknosed Nuclei (%): 5% and 13%
  Population Tubulin-Different-Phenotype (%): 64% and 50%
[3]; [6]
  Population Apoptotic (%): 100% and 73%
  Population Fragmented Nuclei (%): 0% and 3%
  Population Healthy Nuclei (%): 90%
  Population Hoechst High Intensity Objects (%): 0%
  Population Membrane Permeable-Phenotype (%): 0% and 2%
  Population Mitochondria Different-Phenotype (%): 0%
  Population Normal (%): 100%
  Population Pyknosed Nuclei (%): 9% and 5%
  Population Tubulin-Different-Phenotype (%): 96% and 79%
[3]; [7]
  Population Apoptotic (%): 70% and 80%
  Population Healthy Nuclei (%): 86% and 70%
  Population Hoechst High Intensity Objects (%): 0%
  Population Membrane Permeable-Phenotype (%): 3%
  Population Mitochondria Different-Phenotype (%): 1% and 0%
  Population Mitotic Cells (%): 29% and 20%
  Population Normal (%): 100%
  Population Pyknosed Nuclei (%): 10% and 12%
  Population Tubulin-Different-Phenotype (%): 57% and 35%
[3]; [8]
  Population Apoptotic (%): 71% and 84%
  Population Fragmented Nuclei (%): 8% and 3%
  Population Healthy Nuclei (%): 79% and 92%
  Population Hoechst High Intensity Objects (%): 0%
  Population Membrane Permeable-Phenotype (%): 0% and 1%
  Population Mitochondria Different-Phenotype (%): 2% and 0%
  Population Mitotic Cells (%): 28% and 15%
  Population Normal (%): 100%
  Population Pyknosed Nuclei (%): 12% and 4%
  Population Tubulin-Different-Phenotype (%): 95% and 87%
[3]; [9]
  Population Apoptotic (%): 86% and 75%
  Population Fragmented Nuclei (%): 5% and 6%
  Population Healthy Nuclei (%): 79% and 76%
  Population Hoechst High Intensity Objects (%): 0%
  Population Membrane Permeable-Phenotype (%): 4% and 2%
  Population Mitochondria Different-Phenotype (%): 0% and 2%
  Population Mitotic Cells (%): 13% and 25%
  Population Normal (%): 99% and 100%
  Population Pyknosed Nuclei (%): 14% and 17%
  Population Tubulin-Different-Phenotype (%): 67% and 47%
